What was measured:
[1] = system: Clostridioides difficile; assay: Potency index, ratio of vancomycin MIC to test compound MIC for antibacterial activity against Clostridioides difficile NR-32883 P2; type: functional
[2] = system: Clostridioides difficile; assay: Potency index, ratio of vancomycin MIC to test compound MIC for antibacterial activity against Clostridioides difficile NR-32895 P19; type: functional
[3] = system: Lactobacillus crispatus; assay: Antibacterial activity against Lactobacillus crispatus HM-103 assessed as reduction in microbial growth after 48 hrs by broth microdilution method
Summary of the method: (§1)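 Gut commensal MICs by broth microdilution: a 0.5 McFarland suspension was diluted to ~5 × 10^5 CFU/mL in BHIS broth (Bacteroides) or MRS broth (Lactobacillus). Agents were serially diluted and incubated 48 h at 37°C. MIC was read by visual inspection of growth.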

[4] = system: Lactobacillus crispatus; assay: Antibacterial activity against Lactobacillus crispatus HM-371 assessed as reduction in microbial growth after 48 hrs by broth microdilution method; summary of the method: as §1
[5] = system: Phocaeicola dorei; assay: Antibacterial activity against Bacteroides dorei HM-719 assessed as reduction in microbial growth after 48 hrs by broth microdilution method; type: organism-based; summary of the method: as §1
[6] = system: Clostridioides difficile; assay: Antibacterial activity against Clostridioides difficile ATCC 43255 infected in CDI mouse model assessed as survival rate at 50 mg/kg, po for 5 days relative to control; type: functional; conditions: ATCC 43255, po, 120 h, time 5 day
[7] = Selectivity ratio of MIC for antibacterial activity against Bacteroides fragilis HM-711 to antibacterial activity against Clostridioides difficile NR-13432 isolate 6; type: ADME
[8] = Selectivity ratio of MIC for antibacterial activity against Bacteroides fragilis HM-711 to antibacterial activity against Clostridioides difficile NR-32904 P30; type: ADME
[9] = Selectivity ratio of MIC for antibacterial activity against Bacteroides fragilis HM-709 to antibacterial activity against Clostridioides difficile NR-13432 isolate 6; type: ADME
[10] = Selectivity ratio of MIC for antibacterial activity against Bacteroides fragilis HM-709 to antibacterial activity against Clostridioides difficile NR-13435 isolate 9; type: ADME
[11] = Selectivity ratio of MIC for antibacterial activity against Bacteroides fragilis HM-709 to antibacterial activity against Clostridioides difficile NR-32904 P30; type: ADME
[12] = Selectivity ratio of MIC for antibacterial activity against Bacteroides dorei HM-719 to antibacterial activity against Clostridioides difficile NR-32891 P13; type: ADME
[13] = Selectivity ratio of MIC for antibacterial activity against Bacteroides dorei HM-719 to antibacterial activity against Clostridioides difficile NR-32904 P30; type: ADME

SMILES: O=C(Nc1nnc(-c2cc(Cl)cc(Cl)c2)o1)c1ccc(SC(F)(F)F)cc1
- Ratio [1]: 2.5
- Ratio [2]: 2.5
- MIC [3]: 36.8 µM
- MIC [4]: 36.8 µM
- MIC [5]: 4.6 µM
- survival at 50 mg/kg [6]: 66.7%
- Selectivity ratio [7]: 100
- Selectivity ratio [8]: 100
- Selectivity ratio [9]: 100
- Selectivity ratio [10]: 100
- Selectivity ratio [11]: 100
- Selectivity ratio [12]: 100
- Selectivity ratio [13]: 100
